Series [1] concerns the target T1, Rho-associated protein kinase 2 (Homo sapiens, UniProt O75116). Briefly: Inhibition of wild type partial length human ROCK1 (M1 to T431 residues) expressed in Mammalian expression system by Euro-fins kinase profiler assay. Put shortly: (§1)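 IC50 values from the Eurofins Kinase Profiler service; averages of two independent experiments, mean ± SD.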
Target sequence in this assay (O75116 whole entry, the tested form may be a part): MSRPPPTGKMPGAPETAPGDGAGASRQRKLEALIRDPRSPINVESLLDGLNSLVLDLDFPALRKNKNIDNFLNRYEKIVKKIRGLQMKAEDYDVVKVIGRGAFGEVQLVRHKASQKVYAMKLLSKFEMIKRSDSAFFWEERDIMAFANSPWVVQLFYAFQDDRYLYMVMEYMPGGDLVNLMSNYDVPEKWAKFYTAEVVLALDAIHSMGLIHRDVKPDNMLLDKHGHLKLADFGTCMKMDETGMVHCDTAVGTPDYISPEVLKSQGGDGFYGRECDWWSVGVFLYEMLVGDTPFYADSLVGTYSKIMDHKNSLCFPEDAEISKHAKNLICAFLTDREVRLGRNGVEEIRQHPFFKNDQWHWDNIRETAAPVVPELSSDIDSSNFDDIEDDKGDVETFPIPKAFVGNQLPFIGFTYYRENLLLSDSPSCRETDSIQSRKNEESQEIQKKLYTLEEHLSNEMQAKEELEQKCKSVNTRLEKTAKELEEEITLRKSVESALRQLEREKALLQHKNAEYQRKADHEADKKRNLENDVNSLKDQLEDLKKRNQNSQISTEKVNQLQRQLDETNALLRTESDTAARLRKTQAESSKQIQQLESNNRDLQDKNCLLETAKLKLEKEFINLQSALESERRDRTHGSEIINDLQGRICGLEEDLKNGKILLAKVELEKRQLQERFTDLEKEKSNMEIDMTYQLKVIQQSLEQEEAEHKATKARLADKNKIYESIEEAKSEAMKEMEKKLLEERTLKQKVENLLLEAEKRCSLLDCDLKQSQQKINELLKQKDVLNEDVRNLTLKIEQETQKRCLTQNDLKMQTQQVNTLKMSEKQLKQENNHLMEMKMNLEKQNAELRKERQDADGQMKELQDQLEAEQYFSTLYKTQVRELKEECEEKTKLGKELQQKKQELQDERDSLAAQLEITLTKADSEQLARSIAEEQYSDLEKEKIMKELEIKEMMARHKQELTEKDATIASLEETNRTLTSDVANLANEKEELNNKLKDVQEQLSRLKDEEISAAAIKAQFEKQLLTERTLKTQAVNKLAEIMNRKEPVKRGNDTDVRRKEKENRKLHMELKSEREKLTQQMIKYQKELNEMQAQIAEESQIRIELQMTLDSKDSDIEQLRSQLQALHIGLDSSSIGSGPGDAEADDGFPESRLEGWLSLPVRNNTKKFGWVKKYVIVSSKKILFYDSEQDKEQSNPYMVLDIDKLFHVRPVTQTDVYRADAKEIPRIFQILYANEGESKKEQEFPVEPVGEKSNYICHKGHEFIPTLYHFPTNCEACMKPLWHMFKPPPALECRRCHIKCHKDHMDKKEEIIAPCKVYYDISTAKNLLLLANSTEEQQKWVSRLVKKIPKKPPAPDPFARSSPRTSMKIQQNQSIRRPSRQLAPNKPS
The target in series [2] is T2, Rho-associated protein kinase 1 (Homo sapiens, UniProt Q13464). Briefly: Inhibition of wild type partial length human ROCK1 (M1 to R415 residues) expressed in mammalian expression system by Euro-fins kinase profiler assay. In outline:
as §1
Target sequence in this assay (Q13464 whole entry, the tested form may be a part): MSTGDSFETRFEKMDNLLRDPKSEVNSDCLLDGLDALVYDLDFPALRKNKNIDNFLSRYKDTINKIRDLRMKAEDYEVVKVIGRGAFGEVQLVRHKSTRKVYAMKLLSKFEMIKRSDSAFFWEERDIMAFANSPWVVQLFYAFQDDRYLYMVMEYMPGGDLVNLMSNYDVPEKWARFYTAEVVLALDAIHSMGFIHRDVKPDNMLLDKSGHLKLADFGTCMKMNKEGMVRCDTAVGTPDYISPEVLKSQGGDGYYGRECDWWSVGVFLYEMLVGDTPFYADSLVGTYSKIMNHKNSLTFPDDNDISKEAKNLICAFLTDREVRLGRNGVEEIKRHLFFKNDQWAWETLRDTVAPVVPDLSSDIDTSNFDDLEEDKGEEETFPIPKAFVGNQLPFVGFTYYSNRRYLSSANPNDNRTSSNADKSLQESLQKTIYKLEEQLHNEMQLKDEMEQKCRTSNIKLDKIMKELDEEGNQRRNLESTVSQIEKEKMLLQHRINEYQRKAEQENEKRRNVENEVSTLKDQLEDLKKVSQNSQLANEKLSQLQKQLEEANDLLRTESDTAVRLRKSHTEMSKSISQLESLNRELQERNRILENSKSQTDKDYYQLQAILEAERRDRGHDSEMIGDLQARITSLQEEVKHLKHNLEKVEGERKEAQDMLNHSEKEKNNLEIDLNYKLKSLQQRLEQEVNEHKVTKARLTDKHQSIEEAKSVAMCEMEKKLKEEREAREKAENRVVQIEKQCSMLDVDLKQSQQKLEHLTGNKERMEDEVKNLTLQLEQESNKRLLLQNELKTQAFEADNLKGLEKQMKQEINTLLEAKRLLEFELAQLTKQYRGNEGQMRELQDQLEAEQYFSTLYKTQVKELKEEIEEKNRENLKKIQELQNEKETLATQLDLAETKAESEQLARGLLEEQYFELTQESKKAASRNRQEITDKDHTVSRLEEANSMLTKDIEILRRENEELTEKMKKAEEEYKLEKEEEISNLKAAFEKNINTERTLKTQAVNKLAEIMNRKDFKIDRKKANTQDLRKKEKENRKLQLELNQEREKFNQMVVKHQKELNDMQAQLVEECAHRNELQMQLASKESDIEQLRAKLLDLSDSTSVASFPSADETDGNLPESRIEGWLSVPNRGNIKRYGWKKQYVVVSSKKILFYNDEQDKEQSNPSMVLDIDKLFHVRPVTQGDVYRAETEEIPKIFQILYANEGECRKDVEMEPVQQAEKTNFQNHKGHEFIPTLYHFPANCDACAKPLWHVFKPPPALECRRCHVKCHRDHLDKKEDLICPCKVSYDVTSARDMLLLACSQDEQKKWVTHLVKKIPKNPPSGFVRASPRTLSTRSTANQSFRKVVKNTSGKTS

Series [3] relates to SH-SY5Y. Briefly: Inhibition of human ROCK in human SH-SY5Y cells assessed as inhibition of phosphorylation of MYPT1 at 0.1 to 1 uM measured after 12 hrs by western blot assay. Type of series: cell-based. The note with it: dose 0.1-1 µM. Put shortly:
(§2)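 SH-SY5Y cells exposed to compound at 0.1, 0.3 and 1 µM for 12 h. Phospho-MYPT1 assessed by western blot, with immunoblots quantified. Significance versus untreated control by t test.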
For orientation: A western blot detects proteins with antibodies after separation by electrophoresis.

Series [4] has as its target LIM domain kinase 2 (Homo sapiens) (UniProt P53671). The series can be described thus: Inhibition of LIMK2 (unknown origin) at 10 uM. In outline:
(§3)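 Kinase selectivity panel of 100 representative kinases, each tested at a fixed 10 µM; inhibition rate recorded per kinase. Values are averages of two independent experiments, mean ± SD.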

The target of series [5] is T2, Rho-associated protein kinase 1. The series can be described thus: Inhibition of ROCK1 (unknown origin) at 10 uM. Put shortly:
as §3
Target sequence in this assay (Q13464 2-1354 limits assumed): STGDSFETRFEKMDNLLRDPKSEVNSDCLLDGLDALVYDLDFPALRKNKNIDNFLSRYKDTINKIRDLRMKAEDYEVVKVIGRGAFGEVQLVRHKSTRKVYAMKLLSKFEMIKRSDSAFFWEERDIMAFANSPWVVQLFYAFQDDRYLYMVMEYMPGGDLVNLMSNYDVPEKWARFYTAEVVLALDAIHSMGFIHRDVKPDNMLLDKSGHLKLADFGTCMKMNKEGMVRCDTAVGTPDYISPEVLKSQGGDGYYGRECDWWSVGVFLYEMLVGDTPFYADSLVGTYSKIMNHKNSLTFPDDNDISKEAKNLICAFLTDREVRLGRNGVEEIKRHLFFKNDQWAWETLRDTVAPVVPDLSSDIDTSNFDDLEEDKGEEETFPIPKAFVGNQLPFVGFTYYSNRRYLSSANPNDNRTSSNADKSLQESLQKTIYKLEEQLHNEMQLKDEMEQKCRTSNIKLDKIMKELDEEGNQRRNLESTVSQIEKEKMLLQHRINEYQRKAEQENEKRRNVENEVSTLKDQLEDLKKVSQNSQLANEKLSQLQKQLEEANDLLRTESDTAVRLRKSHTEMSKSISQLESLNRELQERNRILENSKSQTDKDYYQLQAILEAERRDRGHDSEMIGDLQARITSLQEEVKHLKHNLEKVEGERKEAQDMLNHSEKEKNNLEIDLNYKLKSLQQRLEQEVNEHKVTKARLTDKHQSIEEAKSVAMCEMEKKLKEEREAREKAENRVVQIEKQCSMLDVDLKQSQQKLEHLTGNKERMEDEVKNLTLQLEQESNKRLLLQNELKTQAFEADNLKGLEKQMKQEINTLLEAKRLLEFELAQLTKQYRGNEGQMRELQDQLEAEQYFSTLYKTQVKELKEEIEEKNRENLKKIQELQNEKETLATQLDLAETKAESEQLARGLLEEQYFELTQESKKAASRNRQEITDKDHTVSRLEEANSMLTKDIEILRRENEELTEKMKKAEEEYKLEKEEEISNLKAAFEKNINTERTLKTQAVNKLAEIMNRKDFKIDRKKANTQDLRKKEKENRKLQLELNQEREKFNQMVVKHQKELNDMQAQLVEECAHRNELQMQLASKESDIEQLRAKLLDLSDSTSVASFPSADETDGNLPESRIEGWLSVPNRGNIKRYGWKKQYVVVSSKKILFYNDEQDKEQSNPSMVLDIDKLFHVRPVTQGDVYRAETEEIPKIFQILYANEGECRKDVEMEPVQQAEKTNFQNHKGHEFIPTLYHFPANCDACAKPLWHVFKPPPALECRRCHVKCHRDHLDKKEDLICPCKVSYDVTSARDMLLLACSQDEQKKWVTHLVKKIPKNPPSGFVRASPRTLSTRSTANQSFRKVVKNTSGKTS

Series [6] addresses T1, Rho-associated protein kinase 2. The series can be described thus: Inhibition of ROCK2 (unknown origin) at 10 uM. Put shortly: as §3
Target sequence in this assay (O75116 whole entry, looked up, the tested form may be a part): as the sequence (O75116 whole entry, the tested form may be a part) above
The test system of series [7] is SH-SY5Y. Briefly: Effect on MYPT1 expression in human SH-SY5Y cells at 0.1 to 1 uM measured after 12 hrs by western blot assay. Type of series: functional, cell-based. The note with it: dose 0.1-1 µM. Put shortly: as §2
For the next series, the system named is Oryctolagus cuniculus. The series can be described thus: Antiglaucoma activity in topically treated NZW rabbits assessed as reduction of intra ocular pressure measured after 1 hr relative to control. Type of series: functional. On the set-up: scale not given: the % may be the effect or the level left. Put shortly: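 Ocular normotensive NZW rabbits received 0.3% eye drops topically in one eye and vehicle in the contralateral eye. IOP was followed over several hours after instillation and expressed as reduction from baseline, with the 1 h reading compared against vehicle.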

A short description of series [8]: Toxicity in topically treated NZW rabbit assessed as hyperaemia measured after 3 hrs. On the set-up: species or system Oryctolagus cuniculus. As to conditions: in vivo, topical_or_ocular.

The source made the active and inactive calls. The rule behind the calls is not given here.

Sequence of LIM domain kinase 2 (Homo sapiens) (P53671 whole entry, looked up, the tested form may be a part): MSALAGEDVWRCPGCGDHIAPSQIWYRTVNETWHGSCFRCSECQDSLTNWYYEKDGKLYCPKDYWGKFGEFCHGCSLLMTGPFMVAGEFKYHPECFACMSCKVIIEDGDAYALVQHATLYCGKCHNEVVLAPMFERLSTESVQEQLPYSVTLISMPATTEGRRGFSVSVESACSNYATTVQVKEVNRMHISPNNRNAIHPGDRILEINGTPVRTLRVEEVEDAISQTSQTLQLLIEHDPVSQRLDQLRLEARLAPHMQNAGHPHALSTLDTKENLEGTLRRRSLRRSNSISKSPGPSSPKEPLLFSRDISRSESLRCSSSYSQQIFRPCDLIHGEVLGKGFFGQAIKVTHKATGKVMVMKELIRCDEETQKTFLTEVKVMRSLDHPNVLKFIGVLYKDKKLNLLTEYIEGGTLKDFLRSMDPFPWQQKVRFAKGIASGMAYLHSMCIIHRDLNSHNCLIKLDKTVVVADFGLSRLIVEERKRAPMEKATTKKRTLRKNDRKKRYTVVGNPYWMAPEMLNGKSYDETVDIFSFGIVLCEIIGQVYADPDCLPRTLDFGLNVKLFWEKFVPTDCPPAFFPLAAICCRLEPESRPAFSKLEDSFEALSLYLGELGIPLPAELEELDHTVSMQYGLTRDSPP

For orientation: IC50 means the concentration needed to halve the response being measured. With `COc1cccc(CN2CCOc3cc(-c4ccc5[nH]ncc5c4)ccc3C2=O)c1`, the 50% inhibitory concentration (IC50) in [1] came to 182 nM; in series [2] it was 1080 nM.
The corresponding values for `COc1cccc(CN2CCCc3cc(-c4ccc5[nH]ncc5c4)ccc3C2=O)c1` are 2110 nM and more than 10000 nM.
Take `O=C1c2ccc(-c3ccncc3)cc2OCCN1Cc1cccc(C(F)(F)F)c1`: the values for the half-inhibitory concentration (IC50) in [1] and in series [2] were 133 nM and 1960 nM, respectively.
In the case of `COc1cccc(CN2CC(C)(C)Oc3cc(-c4ccc5[nH]ncc5c4)ccc3C2=O)c1`, the IC50 in [1] turned out to be 749 nM; in series [2], 6010 nM.
Take `COC(=O)c1cccc(CN2CCOc3cc(-c4ccncc4)ccc3C2=O)c1`: the 50% inhibitory concentration (IC50) stood at 9 nM in series [1] and 208 nM in [2].
Turning to `COc1cccc(CN2CCOc3cc(-c4cnc5[nH]ccc5c4)ccc3C2=O)c1`, the IC50 was 5530 nM in series [1] and more than 10000 nM in series [2].
As to `COc1cccc(CN2CCOc3cc(-c4ccc5c(c4)OCO5)ccc3C2=O)c1`, the IC50 in [1] and in series [2] was more than 10000 nM each time.
For `COc1cccc(CN2CCOc3ccc(-c4ccncc4)cc3C2=O)c1`, the figures for the IC50 in [1] and in [2] were 761 nM and more than 10000 nM, respectively.
The corresponding values for `COc1cccc(CN2COc3cc(-c4ccc5[nH]ncc5c4)ccc3C2=O)c1` are 434 nM and 1460 nM.
Turning to `O=C1c2ccc(-c3ccncc3)cc2OCCN1Cc1cccc(OC(F)(F)F)c1`, the IC50 in [1] stood at 495 nM; in [2], 9240 nM.
The corresponding values for `COc1cccc(CN2CCOc3cc(-c4ccc(N)nc4)ccc3C2=O)c1` are more than 10000 nM and more than 10000 nM.
For `COc1cccc(CN2CCOc3cc(-c4ccnc5[nH]ccc45)ccc3C2=O)c1`, the half-inhibitory concentration (IC50) came to 15 nM in [1] and 103 nM in series [2].
The corresponding values for `COc1cc(CN2CCOc3cc(-c4ccncc4)ccc3C2=O)cc(OC)c1` are 217 nM and 4490 nM.
As to `COc1cccc(CN2CCOc3cc(-c4cncnc4)ccc3C2=O)c1`, the half-inhibitory concentration (IC50) in [1] and in series [2] was more than 10000 nM in each case.
Turning to `O=Cc1cccc(CN2CCOc3cc(-c4ccncc4)ccc3C2=O)c1`, the values for the IC50 in series [1] and in series [2] were 29 nM and 668 nM, respectively.
Take `N#Cc1cccc(CN2CCOc3cc(-c4ccncc4)ccc3C2=O)c1`: the figures for the IC50 in series [1] and in [2] were 50 nM and 3100 nM, respectively.
Regarding `COc1cccc(CN2CCOc3cc(-c4ccncc4)ccc3C2=O)c1`, the inhibition entry (with SH-SY5Y [3]; in series [4]; in series [5]; in series [6]) was “Active” each time. In addition, the half-inhibitory concentration (IC50) in series [1] was found to be 3 nM; in series [2], 93 nM. Further, in the series with SH-SY5Y [7], the outcome was inactive. Further, the results for the Activity (in the series with Oryctolagus cuniculus; in series [8]) were 34.3% and “Non-Toxic”, respectively.
Consider `COc1cccc(CN2CCOc3cc(-c4ccnc(N)c4)ccc3C2=O)c1`, for which the IC50 in [1] was 15 nM; in series [2], 1140 nM.

The record behind these values is ChEMBL document CHEMBL4834456, “Discovery of 3,4-dihydrobenzo[f][1,4]oxazepin-5(2H)-one derivatives as a new class of ROCK inhibitors for the treatment of glaucoma” (Bioorg Med Chem Lett, 2021).
